Results on 7 molecules are retold here after PubChem BioAssay.

Molecules are shown by their SMILES. Calls of active or inactive are those of the source.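 How the source made its calls, unless noted: active means visually confirmed hit in the image check and inhibition above 20%; inconclusive means visually confirmed hit but inhibition not above 20%; inactive means no visual hit in the image check.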

The term inhibition denotes the change of the read-out against control, counted positive when it falls.

Assay [1] can be described thus: inhibitors of TNFa-induced NFkB p65 translocation, primary screen, imaging, HUVEC, MLSMR starter and 10KST1 sets (AID 438;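 active means inhibition above 20% together with a positive visual image hit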;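 further: compound added about 3h40 before a 20 min TNFalpha stimulation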;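 on inhibition: signal is the nuclear over cytoplasmic p65 intensity ratio per well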). To be noted: HUVEC TNFa-induced p65 nuclear translocation; cell count: measured here: nuclei count (cytotoxicity indicator), at 2.08 µM; inhibition: at 2 µM, stronger effect = higher value, 0% TNFa-plus-vehicle, 100% no-TNFa wells.
Assay [2] is described as follows: endothelial E-selectin expression blockers – imaging, HUVEC, immunofluorescence, MLSMR starter and 10KST1 sets, primary screen (AID 487).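 On inhibition: signal is fraction of cell area covered by stained E-selectin grains.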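 On nuclei count: 100% = median nuclei count of all wells on the same plate.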 As to conditions: HUVEC TNFalpha-induced E-selectin immunofluorescence imaging, at 2 µM; inhibition: stronger effect = higher value; nuclei count: measured here: cell number, toxicity.
A short description of assay [3]: Primary imaging screen for DUSP6 inhibitors that restore phospho-Erk in transfected HeLa cells, chemical complementation (AID 609;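 active means compounds giving at least 50% inhibition in the cell-based MKP-3 phosphatase rescue imaging test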;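 on inhibition: phospho-Erk level distribution per well compared with pooled transfected vehicle control wells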). To be noted: HeLa MKP-3 transfected, phospho-Erk imaging KS statistic, at 10 µM, cells stimulated with TPA for 15 min.
The target in assay [4] is Dual specificity protein phosphatase 6 (Homo sapiens) (UniProt Q16828). The assay is described as above. To be noted: HeLa MKP-3 transfected, phospho-Erk imaging KS statistic; at 10 µM; stronger effect = higher value; cells stimulated with TPA for 15 min.
Chain of Dual specificity protein phosphatase 6 (Homo sapiens) (Q16828 whole entry, looked up): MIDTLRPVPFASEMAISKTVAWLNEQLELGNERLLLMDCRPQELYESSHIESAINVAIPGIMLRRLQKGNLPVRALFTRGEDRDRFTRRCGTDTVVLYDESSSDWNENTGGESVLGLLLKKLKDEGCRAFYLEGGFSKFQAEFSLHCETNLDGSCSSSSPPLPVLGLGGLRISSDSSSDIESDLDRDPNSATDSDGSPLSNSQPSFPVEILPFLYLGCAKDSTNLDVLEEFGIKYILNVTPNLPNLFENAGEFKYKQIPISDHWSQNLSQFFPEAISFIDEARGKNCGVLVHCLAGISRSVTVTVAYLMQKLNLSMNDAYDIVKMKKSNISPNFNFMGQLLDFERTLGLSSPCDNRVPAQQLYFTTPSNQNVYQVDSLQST
Assay [5] has as its target Voltage-gated potassium channel subunit beta-2 (Rattus norvegicus) (UniProt P62483). The assay can be described thus: inhibitors of rat Kvbeta2 reductase activity – biochemical, NADPH fluorescence, primary screen (AID 622;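 active means fluorescence slope higher than the sample average by over 3 SD, cut at about -0.22 in these data, passing the limit was not always enough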;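 further: slope of raw intensity against log time taken from 70 to 1610 s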). To be noted: recombinant KvBeta, 4-cyanobenzaldehyde reduction, at 10 µM, stronger effect = higher value.
For assay [6] the target is unchanged. The assay can be described thus: enhancers of rat Kvbeta2 NADPH turnover – biochemical, NADPH fluorescence, primary screen (AID 623;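 active means NADPH fluorescence slope more negative than the mean of all samples by about 3 SD, 99.7% confidence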;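 further: fluorescence intensity change per second fitted from 20 to 320 s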). To be noted: Recombinant KvBeta, NADPH fluorescence decrease slope, 10 min; at 10 µM; stronger effect = lower value.
Assay [7] has as its target Muscarinic acetylcholine receptor M4 (Homo sapiens) (UniProt P08173). The assay can be described thus: M4-linked GIRK flux change, two-sided – cell-based, HEK293 M4/GIRK, thallium flux, BTC-AM, M4 allosteric agonist project, primary screen (AID 625;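 active means fluorescence slope after compound addition differing from the mean of all tested samples at 99.7% confidence, mostly higher but some lower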;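 further: thallium influx through GIRK channels coupled to M4 in HEK293 cells with BTC-AM dye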). To be noted: at 10 µM, actives lie on both sides. The method, boiled down: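 Material – HEK293 cells with M4 receptor and GIRK channels · Buffer or medium – pH 7.3 thallium assay buffer · Doses – one dose, 10 µM final · Timing – cells overnight at 37 °C, BTC-AM loading 1 h, reads 2 min total · Measured by – kinetic fluorescence with BTC-AM dye · Controls – carbachol and DMSO controls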

Assay [8] can be described thus: inhibitors of larval lipid processing in zebrafish, primary screen, whole organism, PED6 fluorescence, gall bladder and intestine (AID 686;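 active means a full or partial loss of lipid-probe fluorescence in the fish gall bladder, intestine or both, judged by eye; inactive means no fluorescence loss, or compound toxic to the fish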;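 further: larvae 5 to 7 days old with five fish per well; signal comes from phospholipase A2 cleavage of quenched PED6 carried via bile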). As to conditions: Zebrafish larvae PED6 lipid processing, fluorescence scoring; screened at 20 µM (by protocol). The method, boiled down: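 system = live zebrafish larvae aged 5-7 days, whole organism | probe or stimulus = ingested quenched lipid PED6 at 100 nM | doses = 20 µM single dose | timing = overnight exposure | detection = fluorescence microscopy with visual scoring of gall bladder and intestine | read-out = visual per-well fluorescence inhibition score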

Assay [9] can be described thus: loss of swimming-algae plug formation – whole organism, Chlamydomonas reinhardtii, WT vs cilia-less mutant, absorbance, 96-well, primary screen (AID 463189;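 active means inhibition at or above 50% relative to wild type and mutant plate controls; inactive means inhibition below 50%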;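 further: 0% = wild type cc124 cells in DMSO and 100% = ciliumless bld1 mutant cells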). To be noted: Chlamydomonas reinhardtii gravitaxis, OD600 absorbance, 2 days; at 10 µM; stronger effect = higher value.
[10] abbreviates: measured here: cell density z-score.
Where [11] appears, read: measured here: nuclear c-Myc green intensity z-score.
Where [12] appears, read: measured here: nuclear pErk red intensity z-score, stronger effect = higher value.

Chain of Muscarinic acetylcholine receptor M4 (Homo sapiens) (P08173 whole entry, looked up): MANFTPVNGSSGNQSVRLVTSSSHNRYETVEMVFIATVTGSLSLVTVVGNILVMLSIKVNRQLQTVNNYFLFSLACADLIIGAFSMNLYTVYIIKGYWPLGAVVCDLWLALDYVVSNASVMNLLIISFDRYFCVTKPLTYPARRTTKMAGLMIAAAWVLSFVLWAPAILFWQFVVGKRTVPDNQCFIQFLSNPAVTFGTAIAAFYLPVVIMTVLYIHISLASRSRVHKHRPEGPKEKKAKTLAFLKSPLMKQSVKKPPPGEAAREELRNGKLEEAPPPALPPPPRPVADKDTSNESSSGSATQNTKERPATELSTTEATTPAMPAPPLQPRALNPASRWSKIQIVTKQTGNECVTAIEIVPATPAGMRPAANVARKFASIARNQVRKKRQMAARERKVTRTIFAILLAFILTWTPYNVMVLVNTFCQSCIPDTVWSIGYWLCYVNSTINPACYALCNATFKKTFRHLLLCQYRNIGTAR
Chain of Voltage-gated potassium channel subunit beta-2 (Rattus norvegicus) (P62483 whole entry, looked up): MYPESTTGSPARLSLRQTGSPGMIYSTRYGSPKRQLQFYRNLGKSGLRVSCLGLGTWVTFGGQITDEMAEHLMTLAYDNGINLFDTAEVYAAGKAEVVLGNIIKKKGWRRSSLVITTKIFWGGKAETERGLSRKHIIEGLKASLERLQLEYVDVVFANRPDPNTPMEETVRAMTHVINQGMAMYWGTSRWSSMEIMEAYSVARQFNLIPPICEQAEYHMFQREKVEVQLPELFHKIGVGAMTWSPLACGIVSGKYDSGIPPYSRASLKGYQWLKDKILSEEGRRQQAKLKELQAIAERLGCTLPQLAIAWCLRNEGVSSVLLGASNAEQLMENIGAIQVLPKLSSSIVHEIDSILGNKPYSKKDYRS

Take `CCOC(=O)NC(Nc1sc2c(c1C(N)=O)CCCC2)(C(=O)OCC)C(F)(F)F` (stereo unspecified): in assay [1], the cell count is 707. Further, the inhibition in [1] is -5.7% (inactive); in [2], -51.4% (inactive); in assay [4], 16.5% (inactive); in assay [9] it was 1.44% (inactive). Moreover, in assay [2], the nuclei count is 144%. Besides, the z-score was 0.203 in [3] (setting [10]), -0.663 in [3] (setting [11]) and 1.92 in assay [3] (setting [12]). In addition, the fluorescence slope in assay [5] was -0.448 (inactive); in [7], 0.00659 (inactive). The NADPH fluorescence slope in assay [6] is -1.9e-05 (inactive). Further, the result in assay [8] was inactive.
In the case of `COc1cc(N2CCCC2)c(OC)cc1/C=c1/sc2nc3ccccc3n2c1=O`, the cell count in [1] stood at 499. For the same molecule, the inhibition is -8.5% (inactive) in [1], -137% (inactive) in [2], 39.3% (inactive) in assay [4] and 3.75% (inactive) in assay [9]. This molecule also displayed a nuclei count in assay [2] of 155%. Moreover, the z-score in assay [3] (setting [10]) was -1.29; in assay [3] (setting [11]), 0.0669; in assay [3] (setting [12]), -0.774. For the same molecule, the fluorescence slope was -0.438 (inactive) in [5] and 0.00712 (inactive) in assay [7]. The NADPH fluorescence slope in assay [6] is -3.3e-05 (inactive). In assay [8], the molecule was classed as inactive.
Consider `CCCCc1nc(NCC2CCCO2)c(C#N)c2c1COC(C)(C)C2` (stereo unspecified), for which the cell count in assay [1] is 380. For the same molecule, the inhibition in assay [1] was -5.9% (inactive); in [2] it was -69.1% (inactive); in [4] it was 31.4% (inactive); in [9], -8.27% (inactive). This molecule also showed a nuclei count in assay [2] of 135%. The values for the z-score in [3] (setting [10]), in [3] (setting [11]) and in assay [3] (setting [12]) were -0.8, 1.32 and -1.16, respectively. The results for the fluorescence slope in [5] and in [7] were -0.509 (inactive) and 0.00404 (inactive), respectively. Moreover, the NADPH fluorescence slope in assay [6] is -7.2e-05 (inactive). In assay [8], the outcome was inactive.
Take `CCOC(=O)C1=C(N)N2C(=O)CSC2=C(C(=O)OC)C1`: the cell count in [1] came out at 523. Besides, the inhibition is 1.5% (inactive) in assay [1], -111% (inactive) in assay [2], 5.42% (inactive) in [4] and -0.259% (inactive) in [9]. This molecule showed a nuclei count in [2] of 138%. Further, the z-score is 0.366 in assay [3] (setting [10]), 1.6 in [3] (setting [11]) and -1.91 in [3] (setting [12]). Besides, the fluorescence slope in assay [5] is -0.476 (inactive); in assay [7] it was 0.00418 (inactive). Moreover, the NADPH fluorescence slope in assay [6] was -0.000109 (inactive). The result in assay [8] was inactive.
Regarding `CCCc1nc2n[nH]c(N)c2c2c1CCCC2`, the cell count in assay [1] stood at 478. The inhibition in [1] is -12.3% (inactive); in [2], -64.3% (inactive); in assay [4], -2.09% (inactive); in assay [9], -1.38% (inactive). The molecule also came in with a nuclei count in assay [2] of 118%. The figures for the z-score in assay [3] (setting [10]), in [3] (setting [11]) and in assay [3] (setting [12]) were -0.479, -0.89 and -1.19, respectively. Further, the fluorescence slope in assay [5] was -0.48 (inactive); in assay [7], 0.00548 (inactive). Besides, the NADPH fluorescence slope in assay [6] is -0.000102 (inactive). Also, the molecule was called inactive in assay [8].
With `CCN(CC)CCCN1C(=O)C(=O)/C(=C(/O)c2ccc(OC)cc2)C1c1ccco1` (stereo unspecified), the cell count in [1] came to 651. Also, the inhibition in [1] is -11.9% (inactive); in [2], 43.5% (inactive); in assay [4] it was -0.233% (inactive); in assay [9], -7.38% (inactive). In addition, the nuclei count in [2] is 185%. In addition, the results for the z-score in assay [3] (setting [10]), in [3] (setting [11]) and in assay [3] (setting [12]) were 0.516, 0.587 and 0.462, respectively. Moreover, the fluorescence slope in assay [5] was -0.471 (inactive); in [7], 0.0055 (inactive). Moreover, the NADPH fluorescence slope in assay [6] was -0.000107 (inactive). Besides, the outcome in assay [8] was inactive.
As to `CC1(C)Cc2c(C#N)c(N3CCOCC3)nc(Cc3ccccc3)c2CO1`, in [1], the cell count amounted to 582. In addition, the inhibition in [1] is -0.5% (inactive); in assay [2] it was -122% (inactive); in assay [4], -3.95% (inactive); in assay [9], 17.6% (inactive). In addition, the nuclei count in assay [2] turned out to be 132%. Also, the figures for the z-score in assay [3] (setting [10]), in assay [3] (setting [11]) and in assay [3] (setting [12]) were -0.332, -0.948 and -0.693, respectively. Further, the fluorescence slope in assay [5] was -0.445 (inactive); in [7] it was 0.00448 (inactive). For the same molecule, in assay [6], the NADPH fluorescence slope is -5.6e-05 (inactive). Besides, the molecule was called inactive in [8].
